RGS4 pot – RGS4 potentiation or activation; HEK293 M3R/inducible RGS4, carbachol calcium flux Fluo4; hits give low values; B-score at 10 µM; 310,000 compounds, 0.92% hits; AID 463111;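 active = B-score of the integrated calcium signal more than 4 SD below the library mean, with starting fluorescence not abnormally high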;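 note: negative B-score means reduced calcium response which marks RGS4 activation or potentiation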
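Detection: kinetic calcium fluorescence imaging with Fluo4-AM dye, 2 µM / Material: HEK293 cells with stable M3R and inducible RGS4 / Schedule: recording 10 s baseline at 1 Hz, 100 s post-agonist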
MrgX1 antagonist – antagonists of human MrgX1 receptor; 310,000 compounds, 1.3% hits; MRGX1-HEK293 calcium flux, Fluo-4, BAM8-22 antagonism; hits give low values; B-score at 10 µM; AID 588676; Q96LB2;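 active = calcium-response B-score plate-corrected more than 3 library SD below zero, starting fluorescence within 5 deviations, no agonist response on first addition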;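 note: peak minus trough fluorescence over baseline after final BAM8-22 challenge near maximal dose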
Target sequence (Q96LB2 whole entry, looked up): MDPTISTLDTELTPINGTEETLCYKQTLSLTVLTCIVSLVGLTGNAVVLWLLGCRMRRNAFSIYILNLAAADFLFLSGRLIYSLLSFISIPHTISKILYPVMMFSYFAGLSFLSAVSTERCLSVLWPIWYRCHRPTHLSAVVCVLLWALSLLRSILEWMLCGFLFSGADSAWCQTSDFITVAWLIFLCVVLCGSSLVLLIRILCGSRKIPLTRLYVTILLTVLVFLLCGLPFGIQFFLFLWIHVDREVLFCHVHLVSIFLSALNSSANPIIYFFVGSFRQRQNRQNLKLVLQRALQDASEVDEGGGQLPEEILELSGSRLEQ
MrgX1 ag – agonists of human MrgX1 receptor. B-score at 10 µM. Q96LB2. MrgX1-HEK293 cells, Fluo-4 calcium fluorescence, agonist mode; hits give high values. 310,000 compounds, 0.44% hits;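 active = calcium response B-score plate-corrected fluorescence ratio at least 3 library SD, with starting fluorescence B-score inside 5 SD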
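Material – MrgX1-expressing HEK293 cells · Input – 15,000 cells seeded per well · Dosing – compound as first of three additions · Times – overnight seeding, then 1 h dark dye loading · Measured by – kinetic Fluo-4 NW fluorescence of intracellular calcium · Read-out – B-scored fluorescence response ratio · Benchmarks – positive and negative control wells on each plate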
RGS4 inh – human RGS4 inhibition. 310,000 compounds, 0.45% hits. HEK293 M3R/RGS4 inducible, Fluo-4 calcium flux; hits give high values; triggered by carbachol at its EC20. B-score at 10 µM. AID 463165;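 active = B-score, a plate-corrected calcium signal, over three deviations above library mean, with baseline fluorescence within five deviations of library mean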;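 note: RGS4 expression induced by doxycycline in cells with stable M3 receptor; B-score is computed from the integrated fluorescence ratio over baseline after carbachol; higher B-score means a larger calcium signal and so more RGS4 inhibition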
Target sequence (P49798 whole entry, looked up): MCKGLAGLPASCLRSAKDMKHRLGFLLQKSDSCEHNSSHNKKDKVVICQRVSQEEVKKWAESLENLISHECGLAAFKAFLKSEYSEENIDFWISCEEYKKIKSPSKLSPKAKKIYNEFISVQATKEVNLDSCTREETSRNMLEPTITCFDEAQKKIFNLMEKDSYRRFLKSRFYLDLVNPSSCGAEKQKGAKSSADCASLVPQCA
MrgX1 allo act – human MrgX1 positive allosteric modulation, primary screen; Q96LB2; MrgX1-HEK293, Fluo-4 calcium flux, FDSS; hits give high values; B-score at 10 µM; 310,000 compounds, 0.63% hits; AID 588675;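 active = plate-corrected calcium response at least 3 library SD above typical, normal starting fluorescence, not activating the receptor alone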;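 note: compound read alongside a low EC10 to EC30 dose of BAM8-22 agonist; peak minus trough fluorescence over baseline measured at the second addition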
MrgX1 allo conf – reconfirmed allosteric activator of human MrgX1 receptor. shares compounds with MrgX1 allo act. MrgX1-HEK293, Fluo-4 calcium fluorescence, FDSS. activation (ratio percentage), % at 10 µM. 1,200 compounds, 13% hits. AID 602413;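 active = ratio at least 3 SD above the weak peptide control, stable starting fluorescence, no direct agonism earlier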;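 note: compound followed by low BAM8-22 agonist challenge near EC20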
MrgX1 antag conf – reconfirmed antagonist of human MrgX1 receptor signaling | 2,300 compounds, 19% hits | shares compounds with MrgX1 antagonist | remaining BAM8-22 calcium response % of control (hits give low values), % at 10 µM | MrgX1-HEK293, BAM8-22 calcium flux, Fluo-4; hits give low values;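 active = remaining agonist calcium response no higher than 100% minus 3 SD of agonist-only control wells, with starting fluorescence near control levels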;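 note: agonist BAM8-22 given at a near maximal EC90 to ECmax level; peak minus minimum fluorescence divided by baseline after agonist addition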
HEK293 Ca flux – counter-screen for MrgX1 antagonists: effect in parental HEK293 cells; shares compounds with MrgX1 antagonist; Fluo-4 calcium fluorescence, FDSS; fluorescence ratio F(max-min)/F0 at 10 µM; 4,000 compounds, 2% hits; AID 624111;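 active = duplicate-averaged calcium fluorescence ratio at least three times the standard deviation of buffer wells, a nonspecific response in parental cells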
HEK293 Ca counter – MrgX1 allosteric activator counter-screen hit in parental HEK293 cells | shares compounds with MrgX1 antagonist | parental HEK293 calcium flux, Fluo-4 fluorescence ratio; hits give high values | fluorescence ratio F(max-min)/F0 at 10 µM | 4,000 compounds, 0.4% hits;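 active = calcium fluorescence ratio, averaged over duplicates, at least 3 SD of the buffer-well ratio, meaning a nonspecific response in receptor-free cells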;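 note: untransfected parental HEK293 lacking MrgX1 used as counterscreen for MrgX1 allosteric activators; fluorescence change taken during the second addition on a kinetic imager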
HEK293 Ca cntr2 – activity in parental HEK293 cells lacking MrgX1 receptor; fluorescence ratio F(max-min)/F0 at 10 µM; 4,000 compounds, 8.7% hits; shares compounds with MrgX1 antagonist; Fluo-4 calcium fluorescence (FDSS); hits give high values; AID 624115;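 active = calcium fluorescence ratio at least three times the spread of buffer wells, meaning a non-specific response in parental cells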
The depositor's hits bear a star; i = inactive; . = no result given. This is a sample that favours compounds with a hit; in the whole collection about 3.5% have one here.

SMILES	RGS4 pot	MrgX1 antagonist	MrgX1 ag	RGS4 inh	MrgX1 allo act	MrgX1 allo conf	HEK293 Ca flux	HEK293 Ca counter	HEK293 Ca cntr2	others
CCC(c1nnnn1Cc1cccs1)N1CCN(C(=O)c2ccco2)CC1 (stereo unspecified)	i	i	i	i	7.1*	i	i	i	i
CN1C(=O)CSC1=NC12CC3CC(CC(C3)C1)C2	i	i	i	i	8.2*	i	i	i	i
Cc1nnc(Sc2c(N)n(C)c(=O)n(C)c2=O)s1	i	i	i	i	11*	i	i	i	i
COc1ccc2c(c1)c1ncn(CCN3CCCC3)c(=O)c1n2C	i	i	i	i	i	.	.	.	.
CCC(C)Nc1nc2c(c(=O)[nH]c(=O)n2C)n1CCOc1ccccc1 (stereo unspecified)	i	i	i	i	i	.	.	.	.
CNc1nc(Nc2ccc(C(C)=O)cc2)nc(OC(C(F)(F)F)C(F)(F)F)n1	i	i	i	i	8.6*	i	i	i	i
CCc1nc(N2CCOCC2)c(C#N)c2c1CCCC2	i	i	i	i	i	.	.	.	.
O=C(Nc1cccc(F)c1)OC(CN1CCCCC1)C(F)(F)F (stereo unspecified)	i	i	i	i	7.2*	i	i	i	i
CC1CCCCN1C(=O)CSc1nnc(-c2ccccc2O)o1 (stereo unspecified)	i	i	i	i	i	.	.	.	.
CCOc1ccccc1NC(=O)CCS(=O)(=O)c1cccc2nonc12	.	i	i	.	7.5*	i	i	i	i
CC(=O)Nc1ccc(S(=O)(=O)NCc2ccc(C(=O)N3CCOCC3)cc2)cc1	i	i	i	i	7.4*	i	i	i	i
O=C(NNC(=O)c1ccccc1OCc1ccc(F)cc1)c1ccncc1	i	i	i	i	i	.	.	.	.
CCN(CC)C(=O)c1ccc(-c2nnc(OC)c3ccccc23)cc1	i	i	i	i	i	.	.	.	.
CCOC(=O)c1sc(NS(=O)(=O)c2ccccc2Cl)nc1C	i	i	i	i	12*	i	i	i	i
O=C(O)CC(C(=O)O)n1nc(-c2ccccc2)cc1-c1ccccc1 (stereo unspecified)	i	i	i	i	i	.	.	.	.
Cc1ccc(-c2csc3ncnc(NCCC(=O)O)c23)cc1C	i	i	i	i	6.7*	i	i	i	i
Cc1ccc(Cn2ncc3c(N4CCN(Cc5ccc(Cl)cc5)CC4)ncnc32)cc1	i	-12*	i	i	8.4*	i	i	i	i	MrgX1 antag conf=84%*
Cc1ncc([N+](=O)[O-])n1CC(=O)Nc1ccc(F)cc1	i	i	i	i	i	.	.	.	.
O=C(NC(=S)NC1CCN(Cc2ccccc2)CC1)c1ccc(F)cc1	i	i	i	i	i	.	.	.	.
N#Cc1ccc(OCC(=O)Nc2ccccc2NS(=O)(=O)c2cccs2)cc1	i	i	i	i	i	.	.	.	.
COc1ccc(Cl)cc1C(=O)Nc1ccc(CN2CCCCC2)cc1	i	i	i	i	i	.	.	.	.

Source: PubChem BioAssay (Johns Hopkins Ion Channel Center)
